How the values were obtained:
[1] = test system: HOP-62; assay: Antiproliferative activity against human HOP62 cells after 48 hrs by sulforhodamine B assay; format: functional; conditions: HOP-62, 48 h
Procedure, shortened: (§1)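 NCI 60-cell-line panel covering nine cancer types (leukemia, non-small cell lung, colon, CNS, melanoma, ovarian, renal, prostate, breast). Compounds were first tested at a single dose, then in a five-dose screen (series starting 0.01, 0.1 …) if they met NCI threshold criteria. Reported per line: GI50 (molar concentration inhibiting 50% net growth), TGI (total growth inhibition) and LC50 (50% net cell death).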

[2] = Cytotoxicity in HFF cells after 72 hrs by trypan blue exclusion assay; format: cell-based; conditions: human
Procedure, shortened: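 Human normal fibroblasts, 2 × 10⁵ per well, seeded in RPMI 1640 with 10% fetal calf serum plus penicillin and streptomycin at 37 °C under CO₂. Compound added after 24 h. Living cells counted at 72 h by trypan blue exclusion, expressed as percent of control proliferation; GI50 derived.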

[3] = test system: KM12; assay: Antiproliferative activity against human KM12 cells after 48 hrs by sulforhodamine B assay; format: functional; conditions: KM12, 48 h; procedure, shortened: as §1
[4] = test system: MDA-MB-435; assay: Antiproliferative activity against human MDA-MB-435 cells after 48 hrs by sulforhodamine B assay; format: functional; conditions: MDA-MB-435, 48 h; procedure, shortened: as §1
[5] = test system: SNB-75; assay: Antiproliferative activity against human SNB75 cells after 48 hrs by sulforhodamine B assay; format: functional; conditions: SNB-75, 48 h; procedure, shortened: as §1
[6] = test system: UACC-62; assay: Antiproliferative activity against human UACC62 cells after 48 hrs by sulforhodamine B assay; format: functional; conditions: UACC-62, 48 h
Procedure, shortened: (§2)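 NCI 60-cell-line panel screen: single dose 10 µM first, then 5-dose testing (0.01, 0.1, … molar series). For each line, GI50 is the molar concentration giving 50% inhibition of net cell growth, TGI gives total inhibition of net growth, and LC50 gives 50% net cell death. Method follows the NCI DTP protocol.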

[7] = test system: OVCAR-4; assay: Antiproliferative activity against human OVCAR4 cells after 48 hrs by sulforhodamine B assay; format: functional; conditions: OVCAR-4, 48 h; procedure, shortened: as §1
[8] = test system: SNB-19; assay: Antiproliferative activity against human SNB19 cells after 48 hrs by sulforhodamine B assay; format: functional; conditions: SNB-19, 48 h; procedure, shortened: as §1
[9] = test system: NCI-H460; assay: Antiproliferative activity against human NCI-H460 cells after 48 hrs by sulforhodamine B assay; format: functional; conditions: NCI-H460, 48 h; procedure, shortened: as §1
[10] = test system: MCF7; assay: Antiproliferative activity against human MCF7 cells after 48 hrs by sulforhodamine B assay; format: functional; conditions: MCF7, 48 h; procedure, shortened: as §1
[11] = test system: HT-29; assay: Antiproliferative activity against human HT-29 cells after 48 hrs by sulforhodamine B assay; format: functional; conditions: HT-29, 48 h; procedure, shortened: as §1
[12] = test system: HCT-116; assay: Antiproliferative activity against human HCT116 cells after 48 hrs by sulforhodamine B assay; format: functional; conditions: HCT-116, 48 h; procedure, shortened: as §1
[13] = test system: CCRF-CEM; assay: Antiproliferative activity against human CCRF-CEM cells after 48 hrs by sulforhodamine B assay; format: functional; procedure, shortened: as §1
[14] = test system: A498; assay: Antiproliferative activity against human A498 cells after 48 hrs by sulforhodamine B assay; format: functional; conditions: A498, 48 h; procedure, shortened: as §1
[15] = test system: NCI/ADR-RES; assay: Antiproliferative activity against human NCI/ADR-RES cells after 48 hrs by sulforhodamine B assay; format: functional; procedure, shortened: as §1
[16] = test system: IGROV-1; assay: Antiproliferative activity against human IGROV1 cells after 48 hrs by sulforhodamine B assay; format: functional; conditions: IGROV-1, 48 h; procedure, shortened: as §1
[17] = test system: SK-MEL-5; assay: Antiproliferative activity against human SK-MEL-5 cells after 48 hrs by sulforhodamine B assay; format: functional; conditions: SK-MEL-5, 48 h; procedure, shortened: as §1
[18] = test system: NCI-H23; assay: Antiproliferative activity against human NCI-H23 cells after 48 hrs by sulforhodamine B assay; format: functional; conditions: NCI-H23, 48 h; procedure, shortened: as §1
[19] = test system: NCI-H322M; assay: Antiproliferative activity against human NCI-H322M cells after 48 hrs by sulforhodamine B assay; format: functional; procedure, shortened: as §1
[20] = test system: HL-60(TB); assay: Antiproliferative activity against human HL-60(TB) cells after 48 hrs by sulforhodamine B assay; format: functional; conditions: HL-60, 48 h
Procedure, shortened: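 Tested by the National Cancer Institute in its full tumour cell panel covering nine cancer types, including leukemia. Compounds were first screened at a single dose. Those passing the preset inhibition threshold then went to a 5-dose screen. GI50 is the molar concentration giving 50% inhibition of net cell growth; TGI and LC50 were also derived.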

[21] = test system: SW-620; assay: Antiproliferative activity against human SW620 cells after 48 hrs by sulforhodamine B assay; format: functional; conditions: SW-620, 48 h; procedure, shortened: as §2
[22] = test system: LOX IMVI; assay: Antiproliferative activity against human LOXIMVI cells after 48 hrs by sulforhodamine B assay; format: functional; procedure, shortened: as §1
[23] = test system: NCI-H522; assay: Antiproliferative activity against human NCI-H522 cells after 48 hrs by sulforhodamine B assay; format: functional; conditions: NCI-H522, 48 h; procedure, shortened: as §1
[24] = test system: SK-MEL-28; assay: Antiproliferative activity against human SK-MEL-28 cells after 48 hrs by sulforhodamine B assay; format: functional; conditions: SK-MEL-28, 48 h; procedure, shortened: as §1
[25] = test system: OVCAR-3; assay: Antiproliferative activity against human OVCAR3 cells after 48 hrs by sulforhodamine B assay; format: functional; conditions: OVCAR-3, 48 h; procedure, shortened: as §1
[26] = test system: SF-295; assay: Antiproliferative activity against human SF295 cells after 48 hrs by sulforhodamine B assay; format: functional; conditions: SF-295, 48 h; procedure, shortened: as §1
[27] = test system: OVCAR-8; assay: Antiproliferative activity against human OVCAR8 cells after 48 hrs by sulforhodamine B assay; format: functional; conditions: OVCAR-8, 48 h; procedure, shortened: as §1
[28] = read-out: LC50 (the source's name)

## Nc1nn(C(=O)Nc2ccc(Cc3ccccc3)cc2)c2ccc(Cl)cc12
[1]
  GI50: 1.21 µM
  LC50 (concentration causing 50% net cell death): 59.7 µM
  TGI: 16.4 µM
[2]
  GI50 at 72 h: 36 µM
[3]
  GI50: 0.0726 µM
  TGI: > 100 µM
[3]; [28]
  CC50: > 100 µM
[4]
  GI50: 0.0813 µM
  TGI: > 100 µM
[4]; [28]
  CC50: > 100 µM
[5]
  GI50: 14 µM
  LC50 (concentration causing 50% net cell death): 74.5 µM
  TGI: 32.3 µM
[6]
  GI50: 0.0412 µM
  TGI: > 100 µM
[6]; [28]
  CC50: > 100 µM
[7]
  GI50: 5.73 µM
  TGI: 34.3 µM
[7]; [28]
  CC50: > 100 µM
[8]
  GI50: 14.6 µM
  TGI: 43.3 µM
[8]; [28]
  CC50: > 100 µM
[9]
  GI50: 0.0645 µM
  TGI: 14.7 µM
[9]; [28]
  CC50: 60.6 µM
[10]
  GI50: 0.395 µM
  TGI: 18.8 µM
[10]; [28]
  CC50: 84 µM
[11]
  GI50: 1.15 µM
  LC50 (concentration giving 50% net cell death): 79.1 µM
  TGI: 24 µM
[12]
  GI50: 0.467 µM
  LC50 (concentration causing 50% net cell death): 77.2 µM
  TGI: 25.1 µM
[13]
  GI50: 1.23 µM
  LC50 (concentration causing 50% net cell death): > 100 µM
  TGI: 34.4 µM
[14]
  GI50: 16.1 µM
  TGI: 60.7 µM
[14]; [28]
  CC50: > 100 µM
[15]
  GI50: 11 µM
  TGI: 39.1 µM
[15]; [28]
  CC50: > 100 µM
[16]
  GI50: 13.7 µM
  TGI: > 100 µM
[16]; [28]
  CC50: > 100 µM
[17]
  GI50: 0.283 µM
  TGI: 21.1 µM
[17]; [28]
  CC50: 80.2 µM
[18]
  GI50: 5.34 µM
  TGI: 68.4 µM
[18]; [28]
  CC50: > 100 µM
[19]
  GI50: 18.2 µM
  TGI: > 100 µM
[19]; [28]
  CC50: > 100 µM
[20]
  GI50: 2.62 µM
  TGI: 42.1 µM
[20]; [28]
  CC50: > 100 µM
[21]
  GI50: 0.0565 µM
  TGI: 76.5 µM
[21]; [28]
  CC50: > 100 µM
[22]
  GI50: 0.0503 µM
  LC50 (concentration causing 50% net cell death): 53.2 µM
  TGI: 18.4 µM
[23]
  GI50: 15.6 µM
  LC50 (concentration causing 50% net cell death): > 100 µM
  TGI: > 100 µM
[24]
  GI50: 18.5 µM
  TGI: > 100 µM
[24]; [28]
  CC50: > 100 µM
[25]
  GI50: 6.66 µM
  TGI: 20.8 µM
[25]; [28]
  CC50: 48.2 µM
[26]
  GI50: 0.0515 µM
  LC50: > 100 µM
  TGI: 24.2 µM
[27]
  GI50: 14.9 µM
  TGI: > 100 µM
[27]; [28]
  CC50: > 100 µM

Source: ChEMBL document CHEMBL1649392, “Synthesis of substituted 3-amino-N-phenyl-1H-indazole-1-carboxamides endowed with antiproliferative activity” (Eur J Med Chem, 2011)
